Test results as given in ChEMBL document CHEMBL4038284, “Synthesis of novel quinoline-based 4,5-dihydro-1H-pyrazoles as potential anticancer, antifungal, antibacterial and antiprotozoal agents” (Eur J Med Chem, 2017).
Values after ≈ are worked out from the molar mass of the structure shown.

Tests used:
Candida albicans [1] = assay: Growth inhibition of Candida albicans ATCC 10231 at 15.62 ug/ml incubated for 48 hrs under dark condition by broth microdilution method relative to control; format: functional; settings: ATCC 10231, 48 h, read-out: GI
Procedure, shortened: (§1)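 CLSI M27-A3 broth microdilution in RPMI-1640, DMSO ≤1%. Inoculum 1-5 × 10^3 CFU/mL. Incubated 48 h at 30 °C, dark. % inhibition = 100 − (OD405 test − sterility control)/(OD405 growth control − sterility control), with growth and sterility control wells. Triplicate.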

Candida albicans [2] = assay: Growth inhibition of Candida albicans ATCC 10231 at 31.25 ug/ml incubated for 48 hrs under dark condition by broth microdilution method relative to control; format: functional; settings: ATCC 10231, 48 h, read-out: GI; procedure, shortened: as §1
Trypanosoma cruzi = assay: Antitrypanosomal activity against Trypanosoma cruzi Tulahuen intracellular amastigote harboring LacZ infected in human U937 cells after 72 hrs by CPRG/Nonidet reagent based spectrophotometric method; format: functional, cell-based; settings: U-937, 72 h
Procedure, shortened: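 U-937 cells at 2.5 × 10^5 cells/mL in RPMI-1640 with 10% serum and 0.1 µg/mL PMA were infected with β-galactosidase-transfected Tulahuen epimastigotes at 5 parasites per cell. Infected cells were exposed to 50, 12.5, 3.125 and 0.78 µg/mL for 72 h. CPRG (100 uM) and 0.1% Nonidet P-40 were added for 3 h, read at 570 nm. EC50 by Probit. Triplicate, at least two experiments; benznidazole as reference.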

Cryptococcus neoformans [3] = assay: Growth inhibition of Cryptococcus neoformans ATCC 32264 at 62.5 ug/ml incubated for 48 hrs under dark condition by broth microdilution method relative to control; format: functional; settings: ATCC 32264, 48 h, read-out: GI; procedure, shortened: as §1
Escherichia coli = assay: Antibacterial activity against Escherichia coli ATCC 25922 after 24 hrs by resazurin dye based microdilution assay; format: functional; settings: ATCC 25922, 24 h
Procedure, shortened: (§2)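 MIC taken as the lowest concentration giving visible inhibition and/or by resazurin (1 mg/mL). Gentamicin was the control. Run in duplicate, repeated at least three times.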

Leishmania panamensis = assay: Antileshmanial activity against EpiR/GFP fused Leishmania panamensis MHOM/CO/87/UA140 intracellular amastigotes infected in human […] cells after 72 hrs by flow cytometric method; format: functional, cell-based; settings: MHOM/CO/87/UA140, 72 h
Procedure, shortened: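 PMA-treated U-937 cells (3 × 10^5 cells/mL) infected with stationary-phase GFP L. panamensis promastigotes (15:1), 3 h at 34 °C, then washed. After 24 h, compounds added at 50, 12.5, 3.125 and 0.78 µg/mL for 72 h at 37 °C. EC50 by Probit; triplicate, two experiments.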

U-937 = assay: Cytotoxicity against human U937 cells after 72 hrs by MTT assay; format: cell-based; settings: u-937, 72 h
Procedure, shortened: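 Exponentially growing U-937 at 1 × 10^5 cells/mL in RPMI-1640 with 10% FBS were exposed to 200, 50, 12.5 and 3.125 µg/mL for 72 h at 37 °C, 5% CO2. MTT for 3 h, stopped with isopropanol/SDS, formazan read at 570 nm, blank-corrected. LC50 by Probit from % viability against untreated cells. Triplicate, at least two independent experiments.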

Candida albicans [4] = assay: Growth inhibition of Candida albicans ATCC 10231 at 125 ug/ml incubated for 48 hrs under dark condition by broth microdilution method relative to control; format: functional; settings: ATCC 10231, 48 h, read-out: GI; procedure, shortened: as §1
Staphylococcus aureus [5] = assay: Antibacterial activity against methicillin-sensitive Staphylococcus aureus ATCC 25923 after 24 hrs by resazurin dye based microdilution assay; format: functional; settings: ATCC 25923, 24 h; procedure, shortened: as §2
Cryptococcus neoformans [6] = assay: Growth inhibition of Cryptococcus neoformans ATCC 32264 at 125 ug/ml incubated for 48 hrs under dark condition by broth microdilution method relative to control; format: functional; settings: ATCC 32264, 48 h, read-out: GI; procedure, shortened: as §1
Cryptococcus neoformans [7] = assay: Growth inhibition of Cryptococcus neoformans ATCC 32264 at 15.62 ug/ml incubated for 48 hrs under dark condition by broth microdilution method relative to control; format: functional; settings: ATCC 32264, 48 h, read-out: GI; procedure, shortened: as §1
Candida albicans [8] = assay: Growth inhibition of Candida albicans ATCC 10231 at 3.4 ug/ml incubated for 48 hrs under dark condition by broth microdilution method relative to control; format: functional; settings: ATCC 10231, 48 h, read-out: GI
Plasmodium falciparum = assay: Antiplasmodial activity against chloroquine-sensitive Plasmodium falciparum 3D7 assessed as reduction in parasitic LDH activity after 48 hrs by Malstat reagent based […] method; format: functional; settings: 3D7, 48 h
Procedure, shortened: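 Unsynchronized P. falciparum 3D7 at 0.5% parasitemia and 1% hematocrit in RPMI with 3% Albumax II. Exposed to 100, 25, 6.25 and 1.56 µg/mL for 48 h at 37 °C under 90% N2/5% CO2/5% O2. After three freeze-thaw cycles, LDH measured with Malstat and NBT/PES, 1 h in the dark, read at 650 nm. IC50 by Probit; triplicate, ≥2 experiments.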

Staphylococcus aureus [9] = assay: Antibacterial activity against methicillin-resistant Staphylococcus aureus ATCC 43300 after 24 hrs by resazurin dye based microdilution assay; format: functional; settings: ATCC 43300, 24 h
Procedure, shortened: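 Broth microdilution in Mueller Hinton broth, inoculum 5 × 10^5 – 8 × 10^5. Compound stocks diluted in MHB with 5% DMSO and 0.1% Tween 80. Incubation 24 h at 35-37 °C. MIC is the lowest concentration with visible growth inhibition and/or by resazurin (1 mg/mL) read-out. Gentamicin as control. Run in duplicate, replicated at least three times.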

Neisseria gonorrhoeae = assay: Antibacterial activity against beta lactamase positive Neisseria gonorrhoeae ATCC 31426 by oxidase test; format: functional
Procedure, shortened: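 Agar dilution MIC on GC agar with 1% isovitalex containing increasing compound concentrations. Plates inoculated with about 1×10^4 CFU (5 µL). MIC is the lowest concentration that inhibited growth, with growth confirmed by oxidase test. Run in duplicate, repeated at least three times.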

Cryptococcus neoformans [10] = assay: Growth inhibition of Cryptococcus neoformans ATCC 32264 at 3.4 ug/ml incubated for 48 hrs under dark condition by broth microdilution method relative to control; format: functional; settings: ATCC 32264, 48 h, read-out: GI
Candida albicans [11] = assay: Growth inhibition of Candida albicans ATCC 10231 at 62.5 ug/ml incubated for 48 hrs under dark condition by broth microdilution method relative to control; format: functional; settings: ATCC 10231, 48 h, read-out: GI; procedure, shortened: as §1
Cryptococcus neoformans [12] = assay: Growth inhibition of Cryptococcus neoformans ATCC 32264 at 7.8 ug/ml incubated for 48 hrs under dark condition by broth microdilution method relative to control; format: functional; settings: ATCC 32264, 48 h, read-out: GI; procedure, shortened: as §1
Staphylococcus aureus [13] = assay: Antibacterial activity against vancomycin-intermediate Staphylococcus aureus after 24 hrs by resazurin dye based microdilution assay; format: functional; procedure, shortened: as §2
Cryptococcus neoformans [14] = assay: Growth inhibition of Cryptococcus neoformans ATCC 32264 at 250 ug/ml incubated for 48 hrs under dark condition by broth microdilution method relative to control; format: functional; settings: ATCC 32264, 48 h, read-out: GI; procedure, shortened: as §1
Pseudomonas aeruginosa = assay: Antibacterial activity against Pseudomonas aeruginosa ATCC 27853 after 24 hrs by resazurin dye based microdilution assay; format: functional; settings: ATCC 27853, 24 h; procedure, shortened: as §2
Candida albicans [15] = assay: Antifungal activity against Candida albicans ATCC 10231 incubated for 48 hrs under dark condition by broth microdilution method; format: functional; settings: ATCC 10231, 48 h
Procedure, shortened: (§3)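 CLSI M27-A3 broth microdilution in RPMI-1640, DMSO ≤1%, compounds at 250-0.98 µg/mL final. Inoculum 1-5 × 10^3 CFU/mL. Incubated 48 h at 30 °C in a moist dark chamber, read at OD405. MIC80 and MIC50 taken from % inhibition dose-response curves (mean ± SEM, triplicate). Amphotericin B was the positive control.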

Candida albicans [16] = assay: Growth inhibition of Candida albicans ATCC 10231 at 7.8 ug/ml incubated for 48 hrs under dark condition by broth microdilution method relative to control; format: functional; settings: ATCC 10231, 48 h, read-out: GI; procedure, shortened: as §1
Candida albicans [17] = assay: Growth inhibition of Candida albicans ATCC 10231 at 250 ug/ml incubated for 48 hrs under dark condition by broth microdilution method relative to control; format: functional; settings: ATCC 10231, 48 h, read-out: GI; procedure, shortened: as §1
Cryptococcus neoformans [18] = assay: Antifungal activity against Cryptococcus neoformans ATCC 32264 incubated for 48 hrs under dark condition by broth microdilution method; format: functional; settings: ATCC 32264, 48 h; procedure, shortened: as §3
Klebsiella pneumoniae [19] = assay: Antibacterial activity against carbapenemase positive Klebsiella pneumoniae BAA 1705 after 24 hrs by resazurin dye based microdilution assay; format: functional; settings: BAA 1705, 24 h; procedure, shortened: as §2
Cryptococcus neoformans [20] = assay: Growth inhibition of Cryptococcus neoformans ATCC 32264 at 31.25 ug/ml incubated for 48 hrs under dark condition by broth microdilution method relative to control; format: functional; settings: ATCC 32264, 48 h, read-out: GI; procedure, shortened: as §1
Klebsiella pneumoniae [21] = assay: Antibacterial activity against ESBL positive Klebsiella pneumoniae ATCC 700603 after 24 hrs by resazurin dye based microdilution assay; format: functional; settings: Klebsiella pneumoniae, 700603, 24 h; procedure, shortened: as §2

| SMILES | inhibition of growth at 15.62 µg/mL (Candida albicans [1]) | inhibition of growth at 31.25 µg/mL (Candida albicans [2]) | EC50 (Trypanosoma cruzi) | inhibition of growth at 62.5 µg/mL (Cryptococcus neoformans [3]) | MIC (Escherichia coli) | EC50 (Leishmania panamensis) | LC50 (U-937) | inhibition of growth at 125 µg/mL (Candida albicans [4]) | MIC (Staphylococcus aureus [5]) | inhibition of growth at 125 µg/mL (Cryptococcus neoformans [6]) | inhibition of growth at 15.62 µg/mL (Cryptococcus neoformans [7]) | inhibition of growth at 3.4 µg/mL (Candida albicans [8]) | EC50 (Plasmodium falciparum) | MIC (Staphylococcus aureus [9]) | MIC (Neisseria gonorrhoeae) | inhibition of growth at 3.4 µg/mL (Cryptococcus neoformans [10]) | inhibition of growth at 62.5 µg/mL (Candida albicans [11]) | inhibition of growth at 7.8 µg/mL (Cryptococcus neoformans [12]) | MIC (Staphylococcus aureus [13]) | inhibition of growth at 250 µg/mL (Cryptococcus neoformans [14]) | further results |
| --- | --- | --- | --- | --- | --- | --- | --- | --- | --- | --- | --- | --- | --- | --- | --- | --- | --- | --- | --- | --- | --- |
| Cc1ccc(C(=O)/C=C/c2cccc(Nc3ccnc4cc(Cl)ccc34)c2)cc1 | 36.6% | 39.6% | > 1 µg/mL | 100% | > 1000 µg/mL | 1.2 µg/mL (≈ 3.01 µM) | 2 µg/mL (≈ 5.01 µM) | 53.1% | > 1000 µg/mL | 100% | 93.7% | 27.2% | 10.3 µg/mL (≈ 25.7 µM) | > 1000 µg/mL | > 1000 µg/mL | 41.4% | 45.4% | 71.8% | > 1000 µg/mL | 100% | MIC (Pseudomonas aeruginosa): > 1000 µg/mL; MIC50 (Candida albicans [15]): 125 µg/mL (≈ 313 µM); MIC80 (Candida albicans [15]): ≥ 250 µg/mL; inhibition of growth at 7.8 µg/mL (Candida albicans [16]): 30.6%; inhibition of growth at 250 µg/mL (Candida albicans [17]): 63.6%; MIC50 (Cryptococcus neoformans [18]): 7.8 µg/mL (≈ 19.6 µM); MIC80 (Cryptococcus neoformans [18]): 15.6 µg/mL (≈ 39.2 µM); MIC (Klebsiella pneumoniae [19]): > 1000 µg/mL; inhibition of growth at 31.25 µg/mL (Cryptococcus neoformans [20]): 100%; MIC (Klebsiella pneumoniae [21]): > 1000 µg/mL |
| Cc1ccc(C2=NN(c3ccc(Cl)cc3)C(c3cccc(Nc4ccnc5cc(Cl)ccc45)c3)C2)cc1 (stereo not given) | 7.27% | 8.37% | 21.9 µg/mL (≈ 41.9 µM) | 12.9% | > 1000 µg/mL | 49.4 µg/mL (≈ 94.4 µM) | > 200 µg/mL | 16.2% | > 1000 µg/mL | 15.9% | 6.99% | 0% | 13.7 µg/mL (≈ 26.2 µM) | > 1000 µg/mL | > 1000 µg/mL | 0% | 13.1% | 6.57% | > 1000 µg/mL | 22.8% | MIC (Pseudomonas aeruginosa): > 1000 µg/mL; MIC50 (Candida albicans [15]): ≥ 250 µg/mL; MIC80 (Candida albicans [15]): ≥ 250 µg/mL; inhibition of growth at 7.8 µg/mL (Candida albicans [16]): 5.67%; inhibition of growth at 250 µg/mL (Candida albicans [17]): 36.5%; MIC50 (Cryptococcus neoformans [18]): ≥ 250 µg/mL; MIC80 (Cryptococcus neoformans [18]): ≥ 250 µg/mL; MIC (Klebsiella pneumoniae [19]): > 1000 µg/mL; inhibition of growth at 31.25 µg/mL (Cryptococcus neoformans [20]): 10.9%; MIC (Klebsiella pneumoniae [21]): > 1000 µg/mL |
